T cruzi inh: inhibitors of intracellular T. cruzi growth, primary screen, luminescence, NIH3T3 host cells; T. cruzi beta-gal in NIH3T3, 90 h; inhibition, % (test concentration not listed); 1.4% of 300,000 active; AID 1885, 2009;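 active = mean inhibition across valid replicates above about 55%, limit read from the data; inconclusive = mean below that limit but half or more replicates reach it; inactive = mean below it, under half of replicates reach it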;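 also: signal also drops with host cell toxicity which is not excluded here; 0% = plate median of DMSO wells and 100% = zero luminescence signal; higher percent means less beta-gal luminescence so fewer parasites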
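System: mouse NIH/3T3 fibroblasts infected with β-gal-expressing T. cruzi Tulahuen C4 / Input: NIH/3T3 cells, 5,000 per well / Buffer or medium: Low-serum DMEM with 2% FBS / Probe or stimulus: 5000 reporter trypomastigotes per well / Schedule: ≥90 h infection period, 3 h prior cell attachment / Measured by: GalScreen luminescence, 60 min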
NALP1 yeast inh: NALP1 inflammasome inhibitors in reconstituted yeast, colorimetric, S. cerevisiae, triplicate retest; S. cerevisiae NALP1/ASC/caspase-1 growth, X-gal OD620, 72 h; inhibition, % at 10 µM; 0.61% of 280,000 active; AID 2071, 2009; in the data active = inhibition mostly above about 24%, no sharp cut-off; inactive = mostly below about 32%
NLRP3 yeast inh: NALP3 inflammasome inhibitors in reconstituted yeast, primary screen, luminescence, uHTS; inhibition, % at 10 µM; Yeast reconstituted NLRP3/ASC/caspase-1, beta-gal luminescence, 24 h; 0.39% of 330,000 active;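 active = inhibition of 50% or more; inactive = inhibition below 50%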;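 also: plate controls were induced DMSO wells for no effect and uninduced yeast grown without galactose for full effect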
PolyA inhibitor: polyadenylation inhibitors in yeast reporter cells, primary screen, luminescence, S. cerevisiae | S. cerevisiae SKY197-pL101 polyadenylation reporter, beta-gal luminescence; efflux-impaired pdr1/pdr3 knockout yeast; score 100 = 6 SD above DMSO | activity score, % at 12 µM | 0.02% of 300,000 active | AID 1875, 2009;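 active = lowest replicate activity score at least 50, where 100 means six control SD above control mean; inconclusive = lowest score under 50 but half or more replicates reach 50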;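 also: yeast exposed to compound for 9 h at 30 °C; higher score means more reporter readthrough which indicates perturbed polyadenylation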
L major viab: Leishmania major promastigote growth inhibition, primary screen. Leishmania major promastigotes, resazurin fluorescence viability. inhibition, % at 10 µM. 9% of 200,000 active. AID 1063, 2008; in the data active = inhibition above about 50%;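 also: promastigotes grown with compound for 44 hours at 28 °C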
Calb FLC: C. albicans growth inhibition with fluconazole, primary screen, CaCi-2 strain, Alamar Blue fluorescence. growth inhibition, % (concentration not given with the values). C. albicans CaCi-2 + fluconazole, 48 h. 0.57% of 300,000 active;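 active = growth inhibition above about 58% in most replicates, limit read from the data, passing the limit was not always enough; inconclusive = exactly half the replicates above a set limit; inactive = most replicates below a set limit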;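 also: all wells also contain fluconazole at 8 µg/ml as a sub-toxic cotreatment; 0% = median of DMSO wells and 100% = median of geldanamycin control wells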
The depositor's hits bear a star; ? = inconclusive; . = not tested or not shown. Shown is part of a subset that was picked to be rich in hits.

SMILES	T cruzi inh	NALP1 yeast inh	NLRP3 yeast inh	PolyA inhibitor	L major viab	Calb FLC
CCOc1ccccc1NC(=O)CN1CCC(C(=O)c2ccc(F)cc2)CC1	27	-12	12	-2	.	-4
CCC(=O)NC(=S)Nc1ccc(N2CCN(C(=O)c3ccc(Cl)cc3)CC2)cc1	46	-58	20	-13	13	21
CC(=O)c1c(C)[nH]c(C(=O)OC(C)C(=O)Nc2cc(S(=O)(=O)N3CCCCC3)ccc2Cl)c1C (stereo unspecified)	-21	31	-7	-8	34	-20
CCOC(=O)c1[nH]c(C)c(C(=O)OCC(=O)N(Cc2ccccc2)C(C)C)c1C	.	.	15	.	.	.
Cc1coc2c1c(C)cc1oc(=O)c(CC(=O)N[C@@H](CC(C)C)C(=O)O)c(C)c12	-9	14	10	3	.	0
OC(CN1C2=NCCN2c2ccccc21)c1ccccc1 (stereo unspecified)	-6	3	10	-6	9	-1
COc1cccc(C(=O)COC(=O)CCCC(=O)NC2CCCCC2)c1	4	4	6	9	.	-3
COc1ccccc1NCc1ccc([N+](=O)[O-])s1	20	32	18	-2	60*	1
COc1cc(C(=O)Oc2cc(C)cc(C)c2)cc(OC)c1OC	2	-56	36	38	-7	-10
O=C(Nc1ccc2c(c1)OCO2)Nc1cnccn1	-23	11	10	0	-7	-5
COc1cccc(Nc2ncnc3ccccc23)c1	-7	14	15	2	62*	-24
CN(C)CCOc1ccc(/C(=C(/CCCl)c2ccccc2)c2ccccc2)cc1	62*	.	8	2	.	.
COc1ccc(Cn2c3nc4ccccc4nc3c3c(=O)n(Cc4ccco4)c(C)nc32)cc1	.	11	.	.	.	.
O=C(CSc1nc2ccccc2[nH]1)c1ccc(Cl)s1	-15	14	18	-10	80*	-1
COc1ccc(NC(=S)N(CCc2c(C)[nH]c3ccc(C)cc23)Cc2cccs2)cc1	21	0	4	-5	54*	-17
COC(=O)/C(=C\c1ccc2c(c1)c1ccccc1n2C)NC(=O)c1ccccc1	18	24	26	-3	63*	-10
COc1cc(NC(=O)Cc2ccc(Cl)cc2)ccc1NC(=O)c1ccco1	15	38*	15	-1	5	-7
Cc1ccc(CN(Cc2cccnc2)C(=O)CN2C(=O)COc3ccccc32)o1	55*	14	10	1	73*	24
CCN(CC(=O)Nc1cc(C)nn1-c1nc(C)cc(C)n1)Cc1ccccc1	17	4	9	-13	53*	7
Brc1cccc(OCCCCn2cncn2)c1	4	6	9	-16	.	4
CCOC(=O)c1ccc(N2C(=O)C=CC2=O)cc1	33	108*	20	-150	4	36
COc1ccc(C(=O)NC2CCCCCC2)cc1S(=O)(=O)N1CCCC1	9	-3	6	3	4	-11
O=C(Nc1nc(-c2ccccc2)cs1)C1CCCN(S(=O)(=O)c2cccc([N+](=O)[O-])c2)C1 (stereo unspecified)	74*	-9	-8	8	93*	-19
CCOC(=O)c1sc(NC(=O)c2sccc2C)cc1C	17	-9	34	11	69*	-16
O=C(NC(NC1CCS(=O)(=O)C1)C(=O)c1cccs1)c1ccccc1 (stereo unspecified)	-10	6	-2	7	-5	18
COc1ccc(Nc2nc(Nc3ccc(OC)cc3)nc(-n3[nH]c(=O)c(C)c3C)n2)cc1	15	-2	8	-2	100*	1
O=C(CN1C(=O)CCC1=O)NNc1ccc2ccccc2c1	.	12	24	-42	96*	100*

Screens from PubChem BioAssay.
